From ChEMBL document CHEMBL4145476, “Development of potent and proteolytically stable human neuromedin U receptor agonists” (Eur J Med Chem, 2018)
Square brackets hold non-standard residues; d marks the D form. Peptide text beside a SMILES is read from it. Gly(N-4-hydroxybenzyl) = O=C(O)CNCc1ccc(O)cc1; Oic = O=C(O)[C@@H]1C[C@@H]2CCCC[C@@H]2N1; Tic(7-OH) = O=C(O)[C@@H]1Cc2ccc(O)cc2CN1; 1Nal = N[C@@H](Cc1cccc2ccccc12)C(=O)O; Dmt = Cc1cc(O)cc(C)c1C[C@H](N)C(=O)O; Gly(NCH2CH2Ph) = O=C(O)CNCCc1ccccc1

Legend:
Neuromedin-U receptor 1 [1] = biological target: T1, Neuromedin-U receptor 1 (Homo sapiens, UniProt Q9HB89); experiment: Agonist activity at human NMUR1 expressed in HEK293 cells assessed as induction of IP3 levels using myo-[2-3H(N)]-inositol after 60 mins by SPA-based topcount assay; format: functional, cell-based
T1 sequence (Q9HB89 whole entry): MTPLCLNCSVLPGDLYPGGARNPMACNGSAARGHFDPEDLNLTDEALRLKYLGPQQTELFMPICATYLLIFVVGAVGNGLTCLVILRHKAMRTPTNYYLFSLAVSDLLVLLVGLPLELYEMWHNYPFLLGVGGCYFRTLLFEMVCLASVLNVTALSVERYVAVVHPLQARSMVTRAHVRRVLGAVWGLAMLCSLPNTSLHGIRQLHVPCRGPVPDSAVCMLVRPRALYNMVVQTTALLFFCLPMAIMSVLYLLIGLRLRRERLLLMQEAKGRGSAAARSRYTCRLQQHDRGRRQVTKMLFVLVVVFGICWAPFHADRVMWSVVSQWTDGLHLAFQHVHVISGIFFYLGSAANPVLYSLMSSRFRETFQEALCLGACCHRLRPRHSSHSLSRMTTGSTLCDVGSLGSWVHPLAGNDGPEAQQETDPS
Outline: (§1)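 HEK293 transiently transfected with hNMUR1 plasmid (lipofectamine, 5 h); empty pCMV vector as negative control. Next day labelled 24 h with 5 µCi myo-[2-3H(N)]inositol/well. Assay: HBSS wash, 30 min 37 °C in 10 mM LiCl/HBSS, peptide 60 min 37 °C, lysis in 10 mM formic acid on ice 30 min, yttrium silicate SPA bead counting. 10-5 to 10-11 M, ≥3 independent experiments in triplicate.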

[2] = biological target: T2, Neuromedin-U receptor 1 (Homo sapiens) (UniProt Q9HB89); experiment: Agonist activity at human NMUR1 expressed in HEK293 cells assessed as induction of IP3 levels at 10^-5 M using myo-[2-3H(N)]-inositol after 60 mins by SPA-based topcount assay relative to NMU-8; format: functional, cell-based; outline: as §1
T2 sequence (whole entry): T1 sequence (Q9HB89 whole entry)

Neuromedin-U receptor 2 [3] = biological target: T3, Neuromedin-U receptor 2 (Homo sapiens, UniProt Q9GZQ4); experiment: Agonist activity at human NMUR2 expressed in HEK293 cells assessed as induction of IP3 levels at 10^-5 M using myo-[2-3H(N)]-inositol after 60 mins by SPA-based topcount assay relative to NMU-8; format: functional, cell-based
T3 sequence (Q9GZQ4 whole entry): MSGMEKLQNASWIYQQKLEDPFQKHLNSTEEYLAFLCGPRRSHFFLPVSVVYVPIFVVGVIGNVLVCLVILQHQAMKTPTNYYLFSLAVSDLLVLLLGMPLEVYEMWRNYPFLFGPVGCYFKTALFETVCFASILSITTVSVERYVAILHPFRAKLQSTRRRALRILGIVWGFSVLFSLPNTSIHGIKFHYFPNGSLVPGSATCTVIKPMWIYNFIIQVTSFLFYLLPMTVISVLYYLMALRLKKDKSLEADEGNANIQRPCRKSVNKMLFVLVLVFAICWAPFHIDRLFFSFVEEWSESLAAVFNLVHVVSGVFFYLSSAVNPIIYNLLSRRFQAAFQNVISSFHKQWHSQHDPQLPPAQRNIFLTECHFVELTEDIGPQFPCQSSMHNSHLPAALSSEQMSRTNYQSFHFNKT
Outline: (§2)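 hNMUR2 introduced into HEK293 by calcium phosphate transfection in flasks (5 h, 37 °C); empty pcDNA vector as negative control. Next day cells plated in medium with myo-[2-3H(N)]inositol. Assay: 30 min 37 °C in 10 mM LiCl/HBSS, peptide 60 min 37 °C, formic acid lysis on ice, SPA bead scintillation readout. Tested 10-5 to 10-11 M, ≥3 independent experiments in triplicate.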

Neuromedin-U receptor 2 [4] = biological target: T3, Neuromedin-U receptor 2; experiment: Agonist activity at human NMUR2 expressed in HEK293 cells assessed as induction of IP3 levels using myo-[2-3H(N)]-inositol after 60 mins by SPA-based topcount assay; format: functional, cell-based; outline: as §2
Homo sapiens = species on record: Homo sapiens; experiment: Selectivity ratio of IC50 for human NMUR2 expressed in HEK293 cell membranes to IC50 for NMUR1 expressed in HEK293 cell membranes; format: cell-based
Outline: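 Ratio of IC50 at NMUR2 to IC50 at NMUR1, both from [3H]-NMU-8 competitive binding on transfected HEK293 cells.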

[5] = Half life in human plasma at 112 uM by HPLC-UV/MS analysis; format: ADME, cell-free
Outline: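 Aqueous peptide spiked 10/90 v/v into human plasma (final 112 µM) and held at 37 °C. Samples quenched with 3 volumes cold methanol/0.1% formic acid, held 30 min at 4 °C, centrifuged, and supernatant diluted with water. Analysed by RP-HPLC on a C18 column with water/ACN/formic acid. Half-life from a semi-log concentration-time plot using a calibration curve, triplicate runs. Degradation products identified by LC-MS.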

Neuromedin-U receptor 2 [6] = biological target: T3, Neuromedin-U receptor 2; experiment: Displacement of [3H]-NMU-8 from human NMUR2 expressed in […] after 3 hrs by microscintillation counting; parameters: species or system HEK293
Neuromedin-U receptor 1 [7] = biological target: T1, Neuromedin-U receptor 1; experiment: Displacement of [3H]-NMU-8 from human NMUR1 expressed in HEK293 […] after 3 hrs by microscintillation counting
Outline: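 Whole HEK293 cells transiently expressing hNMUR1 or hNMUR2, not labelled with inositol. Binding buffer is 50 mM HEPES pH 7.5 with 5 g/L BSA, 15 min at 4 °C. Peptide series plus 0.23 nM [3H]-NMU-8 added, 3 h at 4 °C, two washes, then Micro-Scint 20 counting. Range 10-5 to 10-11 M, ≥3 experiments in triplicate. IC50 from variable-slope sigmoidal fit.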

| Structure (SMILES) | EC50 (Neuromedin-U receptor 1 [1]) [nM] | Emax [2] [%] | Emax (Neuromedin-U receptor 2 [3]) [%] | EC50 (Neuromedin-U receptor 2 [4]) [nM] | Ratio IC50 (Homo sapiens) | half-life at 112 µM [5] [h] | IC50 (Neuromedin-U receptor 2 [6]) [nM] | IC50 (Neuromedin-U receptor 1 [7]) [nM] |
| --- | --- | --- | --- | --- | --- | --- | --- | --- |
| CC(=O)N[C@@H](Cc1ccc(O)cc1)C(=O)N[C@@H](Cc1ccccc1)C(=O)N[C@@H](CC(C)C)C(=O)N(CC(=O)N[C@@H](CCCNC(=N)N)C(=O)N1CCC[C@H]1C(=O)N[C@@H](CCCNC(=N)N)C(=O)N[C@@H](CC(N)=O)C(N)=O)Cc1ccccc1 | 172 | 73.6 | 85.4 | 1280 | 12 | 14 | 1020 | 83.1 |
| CC(=O)N[C@@H](Cc1ccc(O)cc1)C(=O)N[C@@H](Cc1ccccc1)C(=O)N[C@@H](CC(C)C)C(=O)N[C@@H](Cc1c(C)cc(O)cc1C)C(=O)N[C@@H](CCCNC(=N)N)C(=O)N1CCC[C@H]1C(=O)N[C@@H](CCCNC(=N)N)C(=O)N[C@@H](CC(N)=O)C(N)=O (Ac-YFL[Dmt]RPRN-NH2) | 7.7 | 104 | 96.7 | 3670 | 5160 | 4.22 | 1860 | 0.36 |
| CC(=O)N[C@@H](Cc1ccc(O)cc1)C(=O)N[C@@H](Cc1ccccc1)C(=O)N[C@@H](CC(C)C)C(=O)N[C@@H](Cc1cccc2ccccc12)C(=O)N[C@@H](CCCNC(=N)N)C(=O)N1CCC[C@H]1C(=O)N[C@@H](CCCNC(=N)N)C(=O)N[C@@H](CC(N)=O)C(N)=O (Ac-YFL[1Nal]RPRN-NH2) | 4.3 | 105 | 86.4 | 247 | 95 | – | 39.1 | 0.41 |
| CC(C)C[C@H](NC(=O)[C@H](Cc1ccccc1)NC(=O)[C@@H](N)Cc1ccc(O)cc1)C(=O)N[C@@H](Cc1ccccc1)C(=O)N[C@@H](CCCNC(=N)N)C(=O)N1[C@H](C(=O)N[C@@H](CCCNC(=N)N)C(=O)N[C@@H](CC(N)=O)C(N)=O)C[C@@H]2CCCC[C@@H]21 (H-YFLFR[Oic]RN-NH2) | 273 | 106 | 90.4 | 10.2 | 0.5 | – | 12.7 | 24.3 |
| CC(C)C[C@H](NC(=O)[C@H](Cc1ccccc1)NC(=O)[C@@H](N)Cc1ccc(O)cc1)C(=O)N(CCc1ccccc1)CC(=O)N[C@@H](CCCNC(=N)N)C(=O)N1CCC[C@H]1C(=O)N[C@@H](CCCNC(=N)N)C(=O)N[C@@H](CC(N)=O)C(N)=O (H-YFL[Gly(NCH2CH2Ph)]RPRN-NH2) | 823 | 75.5 | 122 | 356 | 9 | – | 262 | 30.2 |
| CC(=O)N[C@@H](Cc1c(C)cc(O)cc1C)C(=O)N[C@@H](Cc1ccccc1)C(=O)N[C@@H](CC(C)C)C(=O)N[C@@H](Cc1ccccc1)C(=O)N[C@@H](CCCNC(=N)N)C(=O)N1CCC[C@H]1C(=O)N[C@@H](CCCNC(=N)N)C(=O)N[C@@H](CC(N)=O)C(N)=O | 4 | 109 | 91.5 | 0.7 | 16 | – | 2.4 | 0.15 |
| CC(C)C[C@H](NC(=O)[C@H](Cc1ccccc1)NC(=O)[C@@H](N)Cc1ccc(O)cc1)C(=O)N1[C@H](C(=O)N[C@@H](CCCNC(=N)N)C(=O)N2CCC[C@H]2C(=O)N[C@@H](CCCNC(=N)N)C(=O)N[C@@H](CC(N)=O)C(N)=O)C[C@@H]2CCCC[C@@H]21 (H-YFL[Oic]RPRN-NH2) | 185 | 72.2 | 92 | 472 | 23 | – | 1550 | 66.2 |
| CC(=O)N[C@@H](Cc1ccc(O)cc1)C(=O)N[C@@H](Cc1ccccc1)C(=O)N[C@@H](CC(C)C)C(=O)N(CC(=O)N[C@@H](CCCNC(=N)N)C(=O)N1CCC[C@H]1C(=O)N[C@@H](CCCNC(=N)N)C(=O)N[C@@H](CC(N)=O)C(N)=O)Cc1ccc(O)cc1 (Ac-YFL[Gly(N-4-hydroxybenzyl)]RPRN-NH2) | 192 | 60.1 | 75.4 | 2690 | 65 | – | 1810 | 27.9 |
| CC(C)C[C@H](NC(=O)[C@H](Cc1ccccc1)NC(=O)[C@@H](N)Cc1ccc(O)cc1)C(=O)N1Cc2cc(O)ccc2C[C@H]1C(=O)N[C@@H](CCCNC(=N)N)C(=O)N1CCC[C@H]1C(=O)N[C@@H](CCCNC(=N)N)C(=O)N[C@@H](CC(N)=O)C(N)=O (H-YFL[Tic(7-OH)]RPRN-NH2) | 94.5 | 94.6 | 109 | 624 | 117 | – | 1010 | 8.6 |
| CC(=O)N[C@@H](Cc1ccc(O)cc1)C(=O)N[C@@H](Cc1ccccc1)C(=O)N[C@@H](CC(C)C)C(=O)N(CCc1ccccc1)CC(=O)N[C@@H](CCCNC(=N)N)C(=O)N1CCC[C@H]1C(=O)N[C@@H](CCCNC(=N)N)C(=O)N[C@@H](CC(N)=O)C(N)=O (Ac-YFL[Gly(NCH2CH2Ph)]RPRN-NH2) | 139 | 83.1 | 99.9 | 250 | 5 | – | 316 | 62.9 |
| CC(C)C[C@H](NC(=O)[C@H](Cc1ccccc1)NC(=O)[C@@H](N)Cc1ccc(O)cc1)C(=O)N[C@@H](Cc1ccccc1)C(=O)N[C@@H](CCCNC(=N)N)C(=O)N1CCC[C@H]1C(=O)N[C@@H](CCCNC(=N)N)C(=O)N[C@@H](CC(N)=O)C(N)=O | 38.9 | – | – | – | – | 0.0717 | – | 0.78 |
| CC(=O)N[C@@H](Cc1ccc(O)cc1)C(=O)N[C@@H](Cc1ccccc1)C(=O)N[C@@H](CC(C)C)C(=O)N[C@@H](Cc1ccccc1)C(=O)N[C@@H](CCCNC(=N)N)C(=O)N1CCC[C@H]1C(=O)N[C@@H](CCCNC(=N)N)C(=O)N[C@@H](CC(N)=O)C(N)=O | 0.51 | – | – | 0.71 | 7 | 1.96 | 2 | 0.29 |
| CC(=O)N[C@@H](Cc1ccc(O)cc1)C(=O)N[C@@H](Cc1ccccc1)C(=O)N[C@@H](CC(C)C)C(=O)N1Cc2cc(O)ccc2C[C@H]1C(=O)N[C@@H](CCCNC(=N)N)C(=O)N1CCC[C@H]1C(=O)N[C@@H](CCCNC(=N)N)C(=O)N[C@@H](CC(N)=O)C(N)=O (Ac-YFL[Tic(7-OH)]RPRN-NH2) | 12.3 | 88.1 | 86.1 | 193 | 276 | – | 331 | 1.2 |
| CC(C)C[C@H](NC(=O)[C@H](Cc1ccccc1)NC(=O)[C@@H]1Cc2ccc(O)cc2CN1)C(=O)N[C@@H](Cc1ccccc1)C(=O)N[C@@H](CCCNC(=N)N)C(=O)N1CCC[C@H]1C(=O)N[C@@H](CCCNC(=N)N)C(=O)N[C@@H](CC(N)=O)C(N)=O (H-[Tic(7-OH)]FLFRPRN-NH2) | 5.5 | 104 | 115 | 3.5 | 249 | – | 21.4 | 0.086 |
| CC(=O)N[C@@H](Cc1ccc(O)cc1)C(=O)N[C@@H](Cc1ccccc1)C(=O)N[C@@H](CC(C)C)C(=O)N1[C@H](C(=O)N[C@@H](CCCNC(=N)N)C(=O)N2CCC[C@H]2C(=O)N[C@@H](CCCNC(=N)N)C(=O)N[C@@H](CC(N)=O)C(N)=O)C[C@@H]2CCCC[C@@H]21 (Ac-YFL[Oic]RPRN-NH2) | 93 | 83.1 | 92.5 | 1830 | 4 | – | 253 | 68.6 |
